Source: PubChem
The sample as a whole holds a higher share of hits than the screen did.
DAT uptake mod – changed human dopamine transporter uptake under cocaine IC80; Q01959; LLC-PK1 hDAT cells, [14C]-dopamine uptake with cocaine IC80; actives deviate in either direction; B-score at 10 µM; 110,000 tested, 1.3% active; AID 449768;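 active = Z score or B-score, a plate-position-corrected score, falls beyond the plate's 99.7% confidence bounds, in either direction; inactive = both scores lie inside the 99.7% bounds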;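 note: scored against the spread of the other compound wells on the same plate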
Ec RNAP inh – Escherichia coli RNA polymerase inhibition. P0A8V2. E. coli RNA polymerase, fluorescence transcription assay. inhibition, %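 (tested at 10 µM)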. 62,000 tested, 0.2% active; in the data active = inhibition above about 20%;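 note: 0% = enzyme without compound and 100% = no enzyme blank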
D1 allo mod – allosterically modulates the human D1 dopamine receptor | HEK293 D1, CRE-luciferase, dopamine EC30 potentiation; actives deviate in either direction | B-score at 10 µM | 58,000 tested, 5.9% active | AID 641;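 active = luminescence count or its row- and column-corrected plate score outside the 99.7% band of the plate's sample wells, on either side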
Target sequence (P21728 whole entry, looked up): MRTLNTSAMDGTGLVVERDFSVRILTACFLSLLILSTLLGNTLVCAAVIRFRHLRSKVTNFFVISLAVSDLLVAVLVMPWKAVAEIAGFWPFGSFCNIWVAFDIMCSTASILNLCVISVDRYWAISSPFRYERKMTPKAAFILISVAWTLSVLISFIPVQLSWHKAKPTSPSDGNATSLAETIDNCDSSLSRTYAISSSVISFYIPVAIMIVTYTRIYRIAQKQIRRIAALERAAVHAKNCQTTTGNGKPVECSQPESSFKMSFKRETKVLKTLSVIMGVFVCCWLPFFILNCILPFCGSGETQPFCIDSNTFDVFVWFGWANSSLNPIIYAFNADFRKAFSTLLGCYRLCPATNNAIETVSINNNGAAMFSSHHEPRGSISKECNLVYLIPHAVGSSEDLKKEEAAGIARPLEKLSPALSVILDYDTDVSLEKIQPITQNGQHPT
HEK293 NFkB inh – lowers PMA/ionomycin-induced NF-kB signal in HEK293 cells; inhibition, % at 3 µM; HEK-293 NF-kB luciferase reporter, luminescence; 62,000 tested, 0.21% active;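 active = inhibition above the mean of all tested compounds plus 3 SD, cut at about 40% in these data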;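 note: 0% = stimulated DMSO wells and 100% = 10 µM reference inhibitor 5653914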
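Timing: 1 h pretreatment, 16 h stimulation, 37 °C; system: HEK-293 cells with stable firefly luciferase reporter driven by four HIV NF-kB elements; doses: 3 µM once, 0.30% DMSO; measured by: luciferase luminescence; control set: DMSO and 10 µM reference inhibitor; repeats: single test; reagent: PMA plus ionomycin mix as NF-kB-activating stimulus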
AP ELISA ortho – orthogonal test for alternative complement pathway inhibitors; 62,000 tested, 0.08% active; inhibition, % at 5 µM; AID 1235; Human serum alternative complement pathway, LPS-coated ELISA, C3 deposition; tested in compound mixtures;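 active = inhibition above 30% in each of the two pooled mixtures holding the compound, so the lower value exceeds 30%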;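 note: 0% = serum in Mg-EGTA without compound and 100% = EDTA serum blank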
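Assay system: Human serum alternative complement pathway, C3 deposition on LPS-coated wells | Incubation: 1 h serum-compound exposure at 37 °C | Doses: 5 µM per compound in ten-compound mixtures | Read-out: Percent inhibition | Technique: ELISA with HRP anti-human C3 antibody, TMB substrate, absorbance 450 nm | Replication: Two pool placements per compound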
D1 PAM confirm – D1 receptor (human) allosteric modulation, confirmed. shares compounds with D1 allo mod. HEK293 D1 CRE-luciferase, dopamine EC30 potentiation; hits give high values. luminescence at 10 µM. 2,200 tested, 88% active. AID 642;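 active = luminescence in either of two replicates above the same-plate mean plus 3 SD of the low-dose dopamine control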
D1 no dopamine – activates D1 CRE-luciferase signal without dopamine present. shares compounds with D1 allo mod. HEK293 D1 CRE-luciferase, luminescence, no dopamine; hits give high values. luminescence at 10 µM. 1,900 tested, 0.8% active; in the data active = luminescence above about 3900
Isoprot counter – isoproterenol response counter-screen activity for D1 modulators; shares compounds with D1 allo mod; HEK293 D1 CRE-luciferase, isoproterenol EC30 counter-screen; calls only at 10 µM; 2,200 tested, 63% active; AID 647;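 active = luminescence in either replicate above plate mean of wells with a partly effective reference agonist dose plus 3 SD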;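 note: isoproterenol raises cAMP through native beta-adrenoceptor Gs so signal bypasses D1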
The depositor's hits bear a star; i = inactive; . = not tested or not shown; + = active, no number.

SMILES | DAT uptake mod | Ec RNAP inh | D1 allo mod | HEK293 NFkB inh | AP ELISA ortho | D1 PAM confirm | D1 no dopamine | Isoprot counter
Cc1cc(C)nc(SCc2nc(N)nc(-c3ccccc3O)n2)n1 | -0.0905 | 2.7 | 12.5* | -4.2 | 8.8 | 17172* | 1668 | +
CCCCN(c1ccccc1)c1ncnc2nc[nH]c12 | 0.681 | 3.3 | 11.6* | 8.1 | 15.3 | 11140* | 1680 | +
O=C(c1cc(Cl)cc(Cl)c1)N1CCOCC1 | 0.665 | 3.5 | -0.268 | 11.4 | 19.9 | . | . | .
O=C(Nc1ccc2c(c1)OCO2)c1ccncc1 | -1.47 | 10.0 | 0.293 | 7.9 | 1.8 | . | . | .
O=C(CNS(=O)(=O)c1cccs1)N1CCc2ccccc2C1 | 1.1 | -0.7 | -1.39 | 20.7 | 21.9 | . | . | .
CC(C(=O)NCc1ccco1)n1cc(C(=O)c2ccco2)c2ccccc21 (stereo unspecified) | 0.104 | . | . | . | . | . | . | .
C(=N\C(/N=C/c1ccco1)c1ccco1)/c1ccco1 | -0.957 | 5.1 | 8.78* | 10.6 | -7.7 | 17580* | 1572 | i
CC(=NCc1cccnc1)C1=C(O)c2ccccc2C1=O | 1.65 | 8.8 | 3.04* | 18.5 | 14.2 | 5700* | 2088 | i
Cc1ccc(-n2ncc(C#N)c2/N=C/N2CCOCC2)cc1 | 0.844 | 3.2 | 13.6* | 4.6 | 3.2 | 14372* | 1604 | +
COc1ccc(C(C#N)C2(C)OCCO2)cc1OC (stereo unspecified) | -0.00484 | . | 10.2* | 2.5 | 6.7 | 10756* | . | +
CCN1CCN(Cc2ccc(NC(=O)c3cc(NC(=O)c4cnnc5ccccc45)cc(OC)c3)cc2C(F)(F)F)CC1 | -0.055 | . | . | . | . | . | . | .
Clc1ncnc2scc(-c3ccccc3)c12 | -0.172 | . | . | . | . | . | . | .
CCOC(=O)C[C@H]1c2ccccc2S(=O)(=O)N1c1ccccc1 | -0.155 | . | . | . | . | . | . | .
N#CCCn1c2ccccc2c2nc3ccccc3nc21 | -0.107 | -4.2 | 14.3* | 10.8 | -18.3 | 19256* | 1672 | +
COc1cc(S(=O)(=O)N2CCOCC2)ccc1NC(=O)CSc1nnc(N)s1 | -0.109 | 2.2 | 4.83* | 9.9 | 33.2* | 5392 | . | i
Cc1ccc2oc(=O)cc(CN3CCOCC3)c2c1 | -0.315 | 10.0 | 1.37 | 24.4 | 7.7 | . | . | .
CCOc1cc(-c2noc(CCC(=O)Nc3cccnc3)n2)ccc1OC | 1.3 | -1.6 | 18.1* | 3.8 | -6.7 | 17716* | 1472 | +
c1cncc(-c2nnc(-c3cccs3)o2)c1 | -0.19 | 8.2 | 0.112 | 11.0 | 6.9 | . | . | .
Cc1cc2n(n1)C(c1sccc1C)Nc1ccccc1-2 (stereo unspecified) | -0.128 | . | 8.38* | 1.8 | -8.4 | 9040* | . | +
CCn1nccc1C(=O)Nc1cc(Cl)ccc1Cl | 0.217 | 9.7 | 2.28* | 20.9 | 4.4 | 7456* | 1536 | +
S=c1[nH]nc(-c2ccco2)n1C1CCCCC1 | . | 6.8 | . | . | 0.4 | . | . | .
OCCOCCn1c(C(CO)Nc2nc(-c3ccc(F)cc3)cs2)nc2ccccc21 (stereo unspecified) | 0.14 | . | . | . | . | . | . | .
O=C1CCC(C(=O)O)(c2ccccc2)C1 (stereo unspecified) | 0.0937 | 11.5 | -1.03 | 8.5 | 5.4 | . | . | .
O=C(O)C1CSC2(c3ccc4c(c3)OCCO4)CCC(=O)N12 (stereo unspecified) | 0.421 | 9.2 | 0.532 | 7.2 | -5.5 | . | . | .
CCOC(=O)/C(N=Nc1ccc(F)cc1)=C(/O)c1ccc([N+](=O)[O-])cc1 | 0.187 | . | . | . | . | . | . | .
SMILES | DAT uptake mod | Ec RNAP inh | D1 allo mod | HEK293 NFkB inh | AP ELISA ortho | D1 PAM confirm | D1 no dopamine | Isoprot counter
COc1ccc(OCc2nnc(SC3CCOC3=O)n2-c2ccccc2)cc1 (stereo unspecified) | 0.78 | 0.2 | 0.153 | 7.6 | 12.7 | . | . | .
CCOc1cc(C2C(C(=O)OC)=C(C)N=C3SCCC(=O)N32)ccc1OC(C)=O (stereo unspecified) | -1.19 | 1.1 | 5.1* | -0.9 | 8.4 | 6516* | . | +
COC(=O)c1sc2ccccc2c1NC(=O)c1cccs1 | -0.649 | 2.6 | 18.8* | 10.6 | -16.5 | 20828* | 1756 | +
Cc1ccc(CC2S/C(=N/c3ccccn3)NC2=O)cc1 (stereo unspecified) | 0.446 | . | . | . | . | . | . | .
CCn1cnc2c1c(=O)n(CC(=O)Nc1cc(C)on1)c(=O)n2Cc1ccccc1 | 0.728 | -2.3 | 0.812 | 19.1 | 21.9 | . | . | .
COc1ccc(C(=O)N2CCN(c3ccc(C)cc3C)CC2)cc1OC | 1.46 | 7.3 | 0.305 | 15.4 | 17.7 | . | . | .
CCc1ccc(CNC(=O)c2cc3c(C)nc4ccccc4c3o2)cc1 | -1.73 | . | . | . | . | . | . | .
CCCCNc1nc(N(C)c2ccccc2)nc(-n2ccnc2)n1 | 0.728 | -2.2 | 4.64* | 0.7 | 24.1 | 17552* | 1484 | +
Cc1nc2c3ccccc3n(CC#N)c(=O)n2n1 | -1.27 | 4.5 | 4.69* | -3.4 | 11.0 | 8580* | . | +
NC(=O)c1oc2ccccc2c1NC(=O)c1ccc(F)cc1 | 0.895 | 8.6 | 4.51* | 9.1 | 10.7 | 7528* | 1648 | i
Nc1nc(N)nc(-c2ccccc2O)n1 | 0.262 | . | . | . | . | . | . | .
COc1ccc(NC(=O)c2cccs2)cc1OC | -0.13 | 2.0 | 8.05* | 12.1 | 21.6 | 13868* | 1416 | +
c1ccc(COc2ccc(Oc3nc(N4CCCCC4)nc(N4CCOCC4)n3)nn2)cc1 | 0.927 | 6.2 | 9.23* | 33.1 | 17.5 | 15844* | 1888 | +
Cc1ccc2oc(-c3cccc(NC(=O)Cc4cccs4)c3)nc2c1 | -0.0526 | . | . | . | . | . | . | .
COc1ccc(C(=O)Nc2ccncc2)cc1OC | 0.0421 | -0.9 | 13.4* | 13.7 | 21.7 | 20440* | . | +
CCc1nc(N)nc2c1C(=O)CC(C)(C)C2 | -1.54 | -3.0 | 8.26* | 2.1 | -7.3 | 20244* | 1712 | +
C=CCn1c(=S)[nH]c2nc3c(cc2c1=O)CCCC3 | 14.9* | 4.7 | 6.02* | . | . | 13488* | 1592 | i
O=C(O)c1cccc(-c2nnn(Cc3ccccc3Cl)n2)c1 | 0.397 | . | . | . | . | . | . | .
Cc1nn2c(-c3ccncc3)nnc2c2ccccc12 | -0.415 | 4.3 | 2.71* | -9.0 | 2.5 | 6068* | 1544 | +
CCOC(=O)CSc1nnc(-c2cccs2)n1-c1ccccc1 | -0.221 | 9.5 | 0.445 | 2.2 | -0.2 | . | . | .
